Assay results from ChEMBL document CHEMBL1147678, “Discovery of a potent, nonpolyglutamatable inhibitor of glycinamide ribonucleotide transformylase” (J Med Chem, 2006).

Tests used:
[1] = tested on: CCRF-CEM; assay: Antiproliferative activity against human CCRF-CEM cell line; format: functional, cell-based
How it was run: (§1)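 CCRF-CEM human leukemia cells (parental or variant line) were continuously exposed to the test compounds for 72 h, and growth inhibition was then measured.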

[2] = target: Bifunctional purine biosynthesis protein ATIC (Homo sapiens, UniProt P31939); assay: Inhibition of human recombinant AICAR Tfase
How it was run: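 Recombinant human AICAR Tfase assayed by a previously described method. Reaction kinetics were followed for 2 min after initiation. Ki was derived from Dixon plots.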

[3] = tested on: CCRF-CEM; assay: Antiproliferative activity against human CCRF-CEM cell line in presence of hypoxanthine; format: functional, cell-based
[4] = tested on: CCRF-CEM; assay: Antiproliferative activity against human CCRF-CEM cell line in presence of thymidine; format: functional, cell-based
[5] = tested on: CCRF-CEM; assay: Antiproliferative activity against reduced folate carrier-deficient CCRF-CEM cell line; format: functional, cell-based; details: Homo sapiens; how it was run: as §1
[6] = tested on: CCRF-CEM; assay: Antiproliferative activity against FPGS-deficient CCRF-CEM cell line; format: functional, cell-based; details: Homo sapiens; how it was run: as §1
[7] = target: T1, Trifunctional purine biosynthetic protein adenosine-3 (Homo sapiens, UniProt P22102); assay: Inhibition of human recombinant GAR Tfase
T1 sequence (P22102 whole entry): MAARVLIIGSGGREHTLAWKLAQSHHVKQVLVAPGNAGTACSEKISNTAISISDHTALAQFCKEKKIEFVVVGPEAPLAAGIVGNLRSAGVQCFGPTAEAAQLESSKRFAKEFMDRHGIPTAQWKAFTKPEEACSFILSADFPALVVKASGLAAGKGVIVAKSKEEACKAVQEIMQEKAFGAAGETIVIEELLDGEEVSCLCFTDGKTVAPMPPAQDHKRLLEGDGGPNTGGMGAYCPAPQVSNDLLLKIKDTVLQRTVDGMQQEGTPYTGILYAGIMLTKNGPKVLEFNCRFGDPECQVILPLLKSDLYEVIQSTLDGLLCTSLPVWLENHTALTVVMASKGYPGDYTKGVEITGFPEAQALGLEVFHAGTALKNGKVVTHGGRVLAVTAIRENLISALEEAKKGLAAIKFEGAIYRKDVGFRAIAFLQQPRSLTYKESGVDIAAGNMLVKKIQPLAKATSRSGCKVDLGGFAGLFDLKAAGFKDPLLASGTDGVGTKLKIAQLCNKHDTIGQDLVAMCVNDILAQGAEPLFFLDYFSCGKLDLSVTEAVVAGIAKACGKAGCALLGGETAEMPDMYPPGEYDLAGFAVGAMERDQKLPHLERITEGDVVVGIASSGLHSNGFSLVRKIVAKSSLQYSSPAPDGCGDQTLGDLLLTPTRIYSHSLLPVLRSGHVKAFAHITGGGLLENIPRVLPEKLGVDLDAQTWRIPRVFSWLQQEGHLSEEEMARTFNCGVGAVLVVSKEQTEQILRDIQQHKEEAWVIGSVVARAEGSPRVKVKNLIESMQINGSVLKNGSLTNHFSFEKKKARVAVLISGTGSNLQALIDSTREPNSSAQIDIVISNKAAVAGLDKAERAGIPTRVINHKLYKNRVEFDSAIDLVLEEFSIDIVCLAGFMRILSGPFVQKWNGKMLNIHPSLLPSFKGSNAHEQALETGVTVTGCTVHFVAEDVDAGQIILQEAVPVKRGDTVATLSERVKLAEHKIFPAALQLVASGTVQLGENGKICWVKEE

Sequence of Bifunctional purine biosynthesis protein ATIC (P31939 whole entry): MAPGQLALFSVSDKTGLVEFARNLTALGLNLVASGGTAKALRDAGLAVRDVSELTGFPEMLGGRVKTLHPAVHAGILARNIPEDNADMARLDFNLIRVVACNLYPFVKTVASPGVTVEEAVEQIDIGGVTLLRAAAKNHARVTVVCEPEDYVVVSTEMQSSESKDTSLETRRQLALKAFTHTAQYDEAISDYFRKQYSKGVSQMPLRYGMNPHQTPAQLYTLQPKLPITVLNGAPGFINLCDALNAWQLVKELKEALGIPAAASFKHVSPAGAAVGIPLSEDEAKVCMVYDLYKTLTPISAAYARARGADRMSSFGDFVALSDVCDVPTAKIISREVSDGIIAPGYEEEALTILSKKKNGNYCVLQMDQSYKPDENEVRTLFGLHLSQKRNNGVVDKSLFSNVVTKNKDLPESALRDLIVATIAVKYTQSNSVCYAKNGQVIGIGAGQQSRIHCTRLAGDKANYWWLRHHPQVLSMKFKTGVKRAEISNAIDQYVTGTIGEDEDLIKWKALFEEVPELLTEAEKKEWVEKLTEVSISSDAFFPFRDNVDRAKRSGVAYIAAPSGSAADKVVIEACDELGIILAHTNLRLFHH

IC50 [1]	Ki [2]	IC50 [3]	IC50 [4]	IC50 [5]	IC50 [6]	Ki [7]	Compound
0.016 µM	> 100 µM	> 100 µM	0.017 µM	> 100 µM	> 100 µM		Nc1nc(N)c(CCCC(C(=O)C(F)(F)F)c2ccc(C(=O)NC(CCC(=O)O)C(=O)O)cc2)c(O)n1 (stereo unspecified)
> 100 µM	> 100 µM	> 100 µM	> 100 µM	> 100 µM	> 100 µM	21 µM	Nc1nc(N)c(CCCC(C(=O)C(F)(F)F)c2ccc(C(=O)NCC(=O)O)cc2)c(O)n1 (stereo unspecified)
10 µM	> 100 µM	> 100 µM	30 µM	30 µM	40 µM	5 µM	Nc1nc(N)c(CCCC(C(=O)C(F)(F)F)c2ccc(C(=O)NCc3nnn[nH]3)cc2)c(=O)[nH]1 (stereo unspecified)

Second part, the compound before the results:

Compound	IC50 [1]	Ki [2]	IC50 [3]	IC50 [4]	IC50 [5]	IC50 [6]	Ki [7]
Nc1nc(N)c(CCCC(C(=O)C(F)(F)F)c2ccc(C(=O)N[C@@H](CCc3nnn[nH]3)C(=O)O)cc2)c(=O)[nH]1 (stereo partly specified)	0.04 µM	46 µM	> 100 µM	0.09 µM	10 µM	0.05 µM	0.13 µM
Nc1nc2c(c(=O)[nH]1)C[C@@H](CCc1ccc(C(=O)N[C@@H](CCC(=O)O)C(=O)O)cc1)CN2 [LOMETREXOL]	0.2 µM	> 100 µM	> 100 µM			25 µM	
